Rows were chosen to be rich in hits. Some 3.1% of all compounds tested hit in one or more screens of this group.
VIM-2 inh: inhibitors of Pseudomonas aeruginosa VIM-2 metallo-beta-lactamase. purified VIM-2, nitrocefin hydrolysis, epi-absorbance fluorescence. inhibition, % at 5.6 µM. 290,000 tested, 0.89% active;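 active = inhibition above the mean of all tested compounds plus 3 SD, cutoff set per screening run, cut at about 7.5% in these data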;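 also: red hydrolysis product quenches plate fluorescence so inhibitors raise well fluorescence; 0% = enzyme with DMSO and 100% = DMSO without enzyme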
HCV core dimer: blocks dimerization of HCV core protein | 300,000 tested, 0.33% active | TR-FRET GST/Flag-core106 dimerization, 1536-well | inhibition, % at 5 µM | AID 1899;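 active = inhibition above the mean of all tested compounds plus 3 SD, set per screening campaign, cut at about 45% in these data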
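Assay system: GST-tagged and Flag-tagged HCV core protein residues 1-106 / Times: compound-protein-antibody incubation 4 h at 22.5 °C / Signal: time-resolved FRET, ex 340 nm, em 617 and 671 nm / Evaluation: % inhibition based on acceptor/donor emission ratio / Benchmarks: wells lacking GST-core106 and wells with excess unlabelled core106 / Repeats: singlicate, one well per compound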
SUMO HTRF inh: inhibitors of human SUMOylation (UBC9) | HTRF SUMOylation assay, SAE1/SAE2 + UBC9, in vitro | inhibition, % at 35 µM | 290,000 tested, 0.36% active | AID 2006; in the data active = inhibition above about 50%, passing the limit was not always enough
Target sequence (P63279 whole entry, looked up): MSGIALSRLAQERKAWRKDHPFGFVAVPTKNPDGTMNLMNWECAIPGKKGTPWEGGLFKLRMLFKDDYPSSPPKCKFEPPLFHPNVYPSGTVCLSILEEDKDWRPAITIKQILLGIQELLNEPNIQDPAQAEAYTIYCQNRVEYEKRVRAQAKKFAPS
IMP-1 inh: inhibitors of Pseudomonas aeruginosa IMP-1 metallo-beta-lactamase; purified IMP-1, nitrocefin hydrolysis, epi-absorbance fluorescence; 290,000 tested, 0.45% active; inhibition, % at 5.6 µM;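 active = inhibition above the mean plus 3 SD of all compounds in the same screening run, cut at about 4.5% in these data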;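 also: 0% = IMP-1 with DMSO and 100% = DMSO wells lacking enzyme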
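Assay system: purified recombinant IMP-1 beta-lactamase. Input: IMP-1 0.2 nM before substrate addition. Buffer or medium: Zinc- and detergent-supplemented HEPES buffer, pH 7.1. Schedule: 25 °C, 15 min preincubation, 25 min reaction. Signal: Epi-absorbance fluorescence, 480 nm excitation, 530 nm emission. Evaluation: percent inhibition from optical density relative to buffer-blank wells.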
NS3 helicase inh: blocks Hepatitis C virus NS3 helicase unwinding; NS3 helicase DNA unwinding, Cy5 molecular beacon fluorescence; inhibition, % at 10.9 µM; 290,000 tested, 0.56% active;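 active = inhibition above the mean of all tested compounds plus 3 SD, set per campaign, cut at about 35% in these data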;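 also: 0% = DMSO wells and 100% = thioflavine S control wells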
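Assay system: hepatitis C virus NS3 helicase domain fragment enzyme. Also added: annealed dual-labelled DNA beacon duplex, ATP-started. Timing: 1 h reaction at 25 °C, ATP-initiated. Technique: Cy5 fluorescence at 0 and 60 min, beacon hairpin quenching. Evaluation: % inhibition of unwinding. Replication: one well per compound.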
PHOSPHO1 inh: blocks human PHOSPHO1 phosphatase activity; recombinant PHOSPHO1, absorbance phosphatase assay; 290,000 tested, 1.1% active; inhibition, % at 13.3 µM; in the data active = inhibition above about 60%
Target sequence (Q8TCT1 whole entry, looked up): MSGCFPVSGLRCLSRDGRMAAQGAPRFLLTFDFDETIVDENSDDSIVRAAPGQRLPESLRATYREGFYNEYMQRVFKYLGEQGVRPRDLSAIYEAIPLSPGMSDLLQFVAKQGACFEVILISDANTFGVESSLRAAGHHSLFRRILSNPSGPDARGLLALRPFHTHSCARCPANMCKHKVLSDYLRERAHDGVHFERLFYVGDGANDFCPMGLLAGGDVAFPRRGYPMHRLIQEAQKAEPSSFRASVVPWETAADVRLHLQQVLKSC
Active calls of the source: *; / = not tested or not shown.

SMILES | VIM-2 inh | HCV core dimer | SUMO HTRF inh | IMP-1 inh | NS3 helicase inh | PHOSPHO1 inh
CCn1c(SCC(=O)N2CCOCC2)nnc1C(C)NC(=O)c1ccccc1 (stereo unspecified) | -4 | -14 | 12 | -3 | 8 | 63*
O=C(O)COc1ccc(/C=N/NC(=O)c2ccc(-c3csc(Nc4ccc(Cl)cc4)n3)cc2)cc1 | -4 | / | 86* | -1 | 19 | 10
COc1ccc(-c2cc(C(=O)OCC(=O)N(C)C)c3ccccc3n2)cc1 | 1 | 6 | 22 | 4.7* | -14 | -4
COC(=O)c1ccc(CSc2ccc3nnc(-c4cccc(F)c4)n3n2)o1 | 8.4* | 20 | -10 | -3 | 4 | 10
CCOC(=O)CC(=O)CSc1ccc2nnc(-c3cccc(F)c3)n2n1 | 1 | 3 | 27 | -4 | 27 | 44
COc1cccc(N=C2CC(C)(C)CC(=O)/C2=C(/O)c2ccccc2)c1 | 0 | -1 | 18 | 0 | 4 | 16
O=C1NCC(c2ccccc2)C1C(=O)N/N=C\c1ccc(-c2cccc(Cl)c2Cl)o1 (stereo unspecified) | -7 | 8 | -8 | -3 | -9 | 10
O=C(Cn1c(=O)oc2cc(S(=O)(=O)N3CCCC3)ccc21)NCc1ccc(F)cc1 | 7.9* | 3 | -4 | -5 | -4 | 9
COc1ccc(CNC(=O)COC(=O)c2cc(-c3ccco3)nc3ccccc23)cc1 | -3 | / | 57* | 0 | 17 | 24
S=c1[nH]cc(-c2ccccc2)[nH]1 | -1 | -3 | 24 | -2 | 3 | -25
COCC(=O)N1CCCC(C(=O)c2ccc(-c3ccccc3)c(F)c2)C1 (stereo unspecified) | -3 | 8 | 8 | -2 | 4 | 63*
O=C(NCCCN1CCOCC1)c1cc2nc(-c3ccco3)cc(C(F)(F)F)n2n1 | 12* | -10 | 39 | -2 | -3 | 36
Cc1cc(NC(=O)CSc2n[nH]c(=O)[nH]c2=O)ccc1Br | -1 | -1 | -13 | 0 | 2 | 26
Cc1ccc(OCC(=O)NNC(=O)c2ccco2)c(C)c1 | -1 | -12 | -3 | -2 | 1 | /
CC(C)COC(=O)N1C[C@H](O)C[C@H]1C(=O)Nc1ccc(Cl)cc1 | -3 | -9 | 9 | -2 | -10 | 42
Cc1ccc(S(=O)(=O)N[C@@H](Cc2ccccc2)C(=O)N2CCC(C(=O)N[C@@H](CC(C)C)C(=O)O)CC2)cc1 | -2 | 7 | 21 | -1 | -3 | 37
CCN1CCN(C(=O)c2ccc(COc3cccc(Cl)c3)o2)CC1 | -2 | 3 | 23 | -2 | -9 | -24
CCOC(=O)CC1C(=O)NCCN1Cc1cccs1 (stereo unspecified) | -2 | -4 | -7 | -2 | -6 | 64*
CC1(C)C(CSc2nc3ccccc3[nH]2)C1(Cl)Cl (stereo unspecified) | -2 | 4 | -9 | -3 | 3 | -10
Cc1cc(C)n(Cc2n[nH]c(=S)n2Cc2ccccc2)n1 | 2 | -4 | 36 | -1 | 9 | 90*
O=C(Cn1c(=O)oc2cc(S(=O)(=O)N3CCCC3)ccc21)NC1CCCCC1 | -3 | 0 | 15 | -2 | -13 | 5
CCOc1ccc(N)c(SSc2cc(OCC)ccc2N)c1 | -2 | -21 | -8 | -4 | 4 | 67*
OCCN1CCN(c2ncnc3c2sc2nc(N4CCOCC4)c4c(c23)CCC4)CC1 | 9.9* | -1 | 18 | 0 | 3 | 11
CCN(CC)CCNC(=O)c1c(O)c2cccc3c2n(c1=O)CCC3 | 11* | / | -11 | -6 | -3 | 5
CCN(CC)c1ccc(NC(=O)c2ccccc2)cc1S(=O)(=O)Nc1ccccc1OC | -3 | -1 | 3 | -2 | -2 | 95*
SMILES | VIM-2 inh | HCV core dimer | SUMO HTRF inh | IMP-1 inh | NS3 helicase inh | PHOSPHO1 inh
CCNc1nc(NCC)n2c(SCC(=O)c3ccccc3F)nnc2n1 | -1 | -4 | 6 | -3 | 0 | -54
COc1cc(CNCCNC(=O)c2nonc2N)ccc1OCc1ccc(Cl)cc1 | 0 | -3 | -2 | -3 | -68 | 45
CCOC(=O)C(NC(C)=O)(NC(C)C)C(F)(F)F (stereo unspecified) | -3 | -1 | 12 | -1 | 13 | -4
O=C(NC1CCCCCC1)c1c(O)c2cccc3c2n(c1=O)CCC3 | / | / | 0 | / | / | -3
C/C=C/COC(=O)c1[nH]c2c(c1C)C(=O)CC(c1ccco1)C2 (stereo unspecified) | -4 | 53* | 27 | -4 | 30 | -3
Cc1sc(-n2c(C)cc(/C=N/n3cnnc3)c2C)c(C#N)c1C | -3 | 3 | 6 | -4 | 4 | 84*
CCOc1ccc(-n2c(SCC(=O)Nc3ccc(CC)cc3)nc3n[nH]c(C)c3c2=N)cc1 | 2 | 16 | 56* | -2 | -4 | -5
Cn1c(=O)c(C(=O)COC(=O)c2cc(-c3ccco3)nc3ccccc23)c(N)n(CC2CC2)c1=O | 0 | 57* | 44 | 2 | 17 | -23
CCOc1cc(NC(=S)NCCCN2CCOCC2)c(OCC)cc1NC(=O)C1CCCCC1 | -2 | -6 | 7 | -2 | -24 | 28
COCC1CCCCC1OS(N)(=O)=O (stereo unspecified) | -2 | 0 | -2 | -3 | 0 | -2
O=C(CNC(=O)c1ccco1)NCC(=O)OCc1ccc(Cl)cc1Cl | -2 | 7 | -4 | -3 | 2 | 22
COc1ccc(-c2ccc3c(N)c(C(=O)c4cccc(OC)c4)sc3n2)cc1 | 0 | 16 | 14 | -1 | 12 | 89*
Cc1sc2ncn3c(C)nnc3c2c1C | 10.0* | -6 | 10 | -1 | -5 | -16
O=C(CCCn1c(=S)[nH]c2cc3c(cc2c1=O)OCO3)NCc1ccccc1Cl | -4 | 5 | -2 | 14* | 16 | -34
Cc1nn(Cc2n[nH]c(=S)n2Cc2ccccc2)c(C)c1Cl | 1 | -5 | 9 | 0 | 9 | 99*
O=C(CSc1nc2ccccc2n1CCc1ccccc1)c1ccc(O)c(O)c1 | -2 | / | 65* | -2 | 16 | -54
C=CCn1c(C(C)NC(=O)c2ccc(C)cc2)n[nH]c1=S (stereo unspecified) | -3 | -3 | -11 | -4 | 3 | -5
Cc1ccc(-c2cc(C(=O)NCc3ccco3)c3ccccc3n2)o1 | -1 | 66* | 28 | -1 | 22 | -20
CCN(CC)c1ccc(NC(=O)c2cccc(C)c2)cc1S(=O)(=O)Nc1ccccc1OC | -1 | 25 | -13 | 1 | -4 | 7
Cc1ccc(C(=O)OCC(=O)Nc2sc3c(c2C#N)CCCC3)cc1NC(=O)c1ccco1 | -5 | 32 | 21 | 2 | 23 | 64*
Cc1cc(NC(=O)CSc2ccc(-c3ccc(F)cc3)nn2)no1 | -4 | -4 | -10 | -3 | 4 | -31
CC(=O)c1c(N2CCN(c3cccc(Cl)c3)CC2)nc(=S)n(-c2ccccc2)c1C | -1 | -2 | 12 | -3 | -9 | -21

Bioassay records from PubChem BioAssay.
